Columns and labels:
Type in all cases: functional
[1] = system: Caco-2; assay: Growth inhibition of human Caco2 cells at 50 uM after 48 hrs by MTT assay; conditions: Caco-2, 48 h, read-out: GI
Summary of the method: (§1)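 Single-concentration MTT screen at 50 µM over 48 h in 96-well plates. Compounds giving >50% inhibition were rescreened at 30 µM. OD read at 570 nm, reference 620 nm. Result expressed as % growth inhibition versus untreated control. Mitomycin C, adriamycin or 5-fluorouracil used as positive controls. Mean ± SD of three independent experiments.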

[2] = system: MDA-MB-435; assay: Growth inhibition of human MDA-MB-435 cells at 50 uM after 48 hrs by MTT assay; conditions: MDA-MB-435, 48 h, read-out: GI; summary of the method: as §1
[3] = system: MIA PaCa-2; assay: Growth inhibition of human MIAPaCa2 cells at 50 uM after 48 hrs by MTT assay; conditions: MIA PaCa-2, 48 h, read-out: GI; summary of the method: as §1
[4] = system: ASPC1; assay: Growth inhibition of human AsPC1 cells at 50 uM after 48 hrs by MTT assay; conditions: ASPC1, 48 h, read-out: GI; summary of the method: as §1
[5] = system: HL-60; assay: Growth inhibition of human HL60 cells at 50 uM after 48 hrs by MTT assay; conditions: HL-60, 48 h, read-out: GI; summary of the method: as §1
[6] = system: MCF7; assay: Growth inhibition of human MCF7 cells at 50 uM after 48 hrs by MTT assay; conditions: MCF7, 48 h, read-out: GI; summary of the method: as §1
[7] = system: PC-3; assay: Growth inhibition of human PC3 cells at 50 uM after 48 hrs by MTT assay; conditions: PC-3, 48 h, read-out: GI; summary of the method: as §1
[8] = system: PC-3; assay: Growth inhibition of human PC3 cells at 10 uM after 48 hrs by MTT assay; conditions: PC-3, 48 h, read-out: GI
Summary of the method: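 MTT assay. Suspension or adherent cells were exposed to compound for 48 h. OD was read at 570 nm (reference 620 nm), with untreated control OD set as 100% viability. Results are percent growth inhibition, mean ± SD of three independent experiments.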

| Compound | inhibition of growth at 50 µM [1] | inhibition of growth at 50 µM [2] | inhibition of growth at 50 µM [3] | inhibition of growth at 50 µM [4] | inhibition of growth at 50 µM [5] | inhibition of growth at 50 µM [6] | inhibition of growth at 50 µM [7] | inhibition of growth at 10 µM [8] |
| --- | --- | --- | --- | --- | --- | --- | --- | --- |
| Cc1ccc(/C=C/C(=O)c2cc3c(c4c2OC(C)(C)CC4)OC(C)(C)CC3)cc1 | 11% | 38% | 41% | 2% | 18% | 15% | 48% |  |
| COc1cc(OC)c(/C=C/C(=O)c2cc3c(c4c2OC(C)(C)CC4)OC(C)(C)CC3)c(OC)c1 | 17% | 32% | 27% | 5% | 77% | 26% | 62% |  |
| CO[C@@]12[C@H](COC(N)=O)C3=C(C(=O)C(C)=C(N)C3=O)N1C[C@@H]1N[C@@H]12 [MITOMYCIN] |  |  |  |  |  |  |  | 68% |

Reference: ChEMBL document CHEMBL2331355, “Synthesis, structure activity relationship and mode of action of 3-substitutedphenyl-1-(2,2,8,8-tetramethyl-3,4,9,10-tetrahydro-2H,8H-pyrano[2,3-f]chromen-6-yl)-propenones as novel anticancer agents in human leukaemia HL-60 cells” (Eur J Med Chem, 2013)
